Data published in ChEMBL document CHEMBL1128588, “Synthesis and cytotoxicity of water-soluble ambrosin prodrug candidates” (1995).

Key:
Assay type in all cases: functional
Details in all cases: Homo sapiens
PC-3 = test: The compound was evaluated for cytotoxicity against prostate cancer cell line PC-3
Summary of the method: (§1)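 Tested within a panel of about 51 human cancer cell lines covering leukemia, non-small-cell lung and other tumour types. The value reported is GI50, the concentration giving 50% growth inhibition.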

SN12C = test: The compound was evaluated for cytotoxicity against renal cancer cell line SN12C; summary of the method: as §1
MCF7 = test: The compound was evaluated for cytotoxicity against breast cancer cell line MCF-7; summary of the method: as §1
OVCAR-5 = test: The compound was evaluated for cytotoxicity against ovarian cancer cell line OVCAR-5; summary of the method: as §1
NCI-H522 = test: The compound was evaluated for cytotoxicity against lung cancer cell line NCI-H522; summary of the method: as §1
LOX IMVI = test: The compound was evaluated for cytotoxicity against melanoma cell line LOX-IMVI; summary of the method: as §1
SF-539 = test: The compound was evaluated for cytotoxicity against CNS cancer cell line CNS SF-539; summary of the method: as §1
HCT-116 = test: The compound was evaluated for cytotoxicity against colon cancer cell line HCT116; summary of the method: as §1

Compound | GI50 (PC-3) | GI50 (SN12C) | GI50 (MCF7) | GI50 (OVCAR-5) | GI50 (NCI-H522) | GI50 (LOX IMVI) | GI50 (SF-539) | GI50 (HCT-116)
C=C1C(=O)O[C@@H]2[C@H]1CC[C@H](C)[C@@H]1C=CC(=O)[C@@]21C [AMBROSIN] | 4.5 µM | 3.4 µM | 3.9 µM | 4.9 µM | 1 µM | 2.2 µM | 2.9 µM | 1.8 µM
C[C@H]1CC[C@H]2C(CN3CCCC3)C(=O)O[C@H]2[C@]2(C)C(=O)CC(N3CCCC3)[C@@H]12 (some centres undefined) | 20 µM | 11 µM | 4.2 µM | 6.3 µM | 1.8 µM | 3.3 µM | 9.1 µM | 3.8 µM
C[C@H]1CC[C@H]2C(CN3CCCCC3)C(=O)O[C@H]2[C@]2(C)C(=O)CC(N3CCCCC3)[C@@H]12 (some centres undefined) | 8.5 µM | 8.1 µM | 4.7 µM | 22 µM | 1.1 µM | 3.6 µM | 5.4 µM | 1.8 µM
